This note sets out measurements from ChEMBL document CHEMBL1138429, “Novel carbazole derivatives as NPY Y1 antagonists” (Bioorg Med Chem Lett, 2007).

For series [1], the target named is T1, Neuropeptide Y receptor type 1 (Homo sapiens, UniProt P25929).
T1 sequence (P25929 whole entry): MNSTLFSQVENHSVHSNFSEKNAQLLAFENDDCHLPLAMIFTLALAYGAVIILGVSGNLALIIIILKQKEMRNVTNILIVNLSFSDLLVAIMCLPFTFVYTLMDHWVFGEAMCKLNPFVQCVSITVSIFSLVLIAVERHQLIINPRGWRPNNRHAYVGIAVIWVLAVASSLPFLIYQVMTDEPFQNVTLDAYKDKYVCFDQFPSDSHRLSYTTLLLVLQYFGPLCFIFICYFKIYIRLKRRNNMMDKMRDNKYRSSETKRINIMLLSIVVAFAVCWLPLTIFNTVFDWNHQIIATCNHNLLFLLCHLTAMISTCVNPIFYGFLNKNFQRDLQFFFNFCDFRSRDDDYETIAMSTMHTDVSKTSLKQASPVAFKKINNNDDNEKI
In words: Displacement of [125]peptide YY from human recombinant Y1 receptor expressed in CHO cells. It is filed as cell-based.

Series [2] is described as follows: Oral bioavailability in Sprague-Dawley rat at 5 mg/kg, po. The format is ADME, organism-based. The following applies: in vivo. The essentials: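 Male Sprague–Dawley rats received 5 mg/kg orally as a methocel suspension. F was calculated from the normalised AUC against the iv (1 mg/kg) dose.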
Series [3] can be described thus: Half life in Sprague-Dawley rat at 1 mg/kg, iv. Conditions: in vivo. The format is ADME, organism-based. Also noted: dose 1 mg/kg, route intravenous. The essentials:
(§1)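 Male Sprague–Dawley rats given 1 mg/kg iv as a solution in DMSO/PEG400/H2O 5:50:45. Clearance, half-life, volume of distribution and AUC were derived from the post-dose profile.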

Series [4] can be described thus: Plasma clearance in Sprague-Dawley rat at 1 mg/kg, iv. It is filed as ADME, organism-based. Also noted: dose 1 mg/kg, route intravenous. The essentials:
as §1

Series [5] can be described thus: Ratio of drug level in […] plasma in Sprague-Dawley rat at 1 mg/kg, iv after 5 mins. It is filed as ADME, organism-based. On the set-up: dose 1 mg/kg, route intravenous. The essentials: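 Brain penetration was assessed in male Sprague–Dawley rats dosed iv at 1 mg/kg in DMSO/PEG400/H2O 5:50:45 solution. The partition ratio was measured 5 min after dosing.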

The nature of series [6]: Ratio of drug level in […] plasma in Sprague-Dawley rat at 1 mg/kg, iv after 5 mins. The following applies: in vivo.

With `CN1CCN(C(=O)c2cc(Oc3ccc(Cl)cc3)c3c(c2)c2ccccc2n3C[C@@H]2CCN(C)C[C@@H]2F)CC1`, the IC50 (usually the concentration that gives 50% inhibition) in series [1] is 28 nM. Further, the bioavailability (usually dose-corrected exposure relative to a reference, in per cent) in series [2] was found to be 19%. Besides, the half-life (commonly the time in which the quantity being followed falls by half) in series [3] was 11 h. Further, the clearance (usually the volume of plasma or blood freed of the substance per unit of time) in series [4] is 15 mL/min/kg. The blood plasma ratio at 5 min in series [5] was determined as 4.2. Turning to `O=C(c1cc(Oc2ccc(Cl)cc2)c2c(c1)c1ccccc1n2C[C@@H]1CCNC[C@@H]1F)N1CCC(O)CC1`, the IC50 in series [1] is 7760 nM. In the case of `CN1CCN(C(=O)c2cc(Oc3ccc(Cl)cc3)c3c(c2)c2ccccc2n3C[C@@H]2CCN(C)C[C@H]2F)CC1`, in series [1], the half-maximal inhibitory concentration (IC50) stood at 95 nM. The blood plasma ratio at 5 min in series [5] amounted to 8.2.

For `CN1CCN(C(=O)c2cc(Oc3ccc(Cl)cc3)c3c(c2)c2ccccc2n3CC2CCCNC2)CC1` (stereo unspecified), the IC50 in series [1] came to 107 nM. The same measure, in the same setting: as for `O=C(c1cc(Oc2ccc(Cl)cc2)c2c(c1)c1ccccc1n2C[C@@H]1CCNC[C@H]1F)N1CCN(C2CC2)CC1`, the figure is 871 nM; as for `CN(C)C1CCN(C(=O)c2cc(Oc3ccc(Cl)cc3)c3c(c2)c2ccccc2n3C[C@@H]2CCNC[C@H]2F)C1` (stereo partly specified), 467 nM; as for `CN1CCN(C(=O)c2cc(Oc3ccc(Cl)cc3)c3c(c2)c2ccccc2n3CC2CCN(CC(=O)N(C)C)CC2)CC1`, 14 nM.

With `CN1CCN(C(=O)c2cc(Oc3ccc(Cl)cc3)c3c(c2)c2ccccc2n3CCCN2CCCCC2)CC1`, the IC50 in series [1] stood at 50 nM. Still for that read-out and setting: as for `O=C(c1cc(Oc2ccc(Cl)cc2)c2c(c1)c1ccccc1n2C[C@@H]1CCNC[C@@H]1F)N1CCN(CC(F)(F)F)CC1`, the figure is 9770 nM; as for `O=C(c1cc(Oc2ccc(Cl)cc2)c2c(c1)c1ccccc1n2C[C@@H]1CCNC[C@@H]1F)N1CCc2nc[nH]c2C1`, 2880 nM. Same read-out and setting: as for `CN1CCCC1CCNC(=O)c1cc(Oc2ccc(Cl)cc2)c2c(c1)c1ccccc1n2C[C@@H]1CCNC[C@H]1F` (stereo partly specified), the figure is 1860 nM; as for `CN(C)CCN(C)C(=O)c1cc(Oc2ccc(Cl)cc2)c2c(c1)c1ccccc1n2C[C@@H]1CCNC[C@H]1F`, 191 nM; as for `CN(C)C(=O)c1cc(Oc2ccc(Cl)cc2)c2c(c1)c1ccccc1n2C[C@@H]1CCNC[C@H]1F`, 12000 nM. Same read-out and setting: as for `CN1CCN(C(=O)c2cc(Oc3ccc(Cl)cc3)c3c(c2)c2ccccc2n3C[C@@H]2CCNC[C@@H]2F)CC1`, the figure is 51 nM; as for `O=C(c1cc(Oc2ccc(Cl)cc2)c2c(c1)c1ccccc1n2C[C@@H]1CCNC[C@@H]1F)N1CCn2ccnc2C1`, 1910 nM; as for `CN1CCN(C(=O)c2cc(Oc3ccc(Cl)cc3)c3c(c2)c2ccccc2n3C[C@@H]2CCNC[C@H]2F)CC1`, 53 nM.

Turning to `CN1CCC(Cn2c3ccccc3c3cc(C(=O)N4CCN(C)CC4)cc(Oc4ccc(Cl)cc4)c32)CC1`, the IC50 in series [1] was found to be 11 nM. For the same molecule, in series [5], the blood plasma ratio at 5 min was determined as 0.8. As to `CN1CCN(C(=O)c2cc(Oc3ccc(Cl)cc3)c3c(c2)c2ccccc2n3C[C@@H]2CCN(C3CC3)C[C@@H]2F)CC1`, the IC50 in series [1] stood at 186 nM.

`CN(C)CCNC(=O)c1cc(Oc2ccc(Cl)cc2)c2c(c1)c1ccccc1n2C[C@@H]1CCNC[C@H]1F`: in series [1], the IC50 stood at 50 nM.

For `O=C(c1cc(Oc2ccc(Cl)cc2)c2c(c1)c1ccccc1n2C[C@@H]1CCNC[C@@H]1F)N1CCN(CCO)CC1`, in series [1], the IC50 was found to be 832 nM.

Turning to `CN1CCN(C(=O)c2cc(Oc3ccc(Cl)cc3)c3c(c2)c2ccccc2n3CC2CCNCC2)CC1`, the IC50 in series [1] was 16 nM. In series [2], this molecule came in with a bioavailability of 0%. Besides, the Ratio in series [6] stood at 0.12. On to `CCN1CCCC1CNC(=O)c1cc(Oc2ccc(Cl)cc2)c2c(c1)c1ccccc1n2C[C@@H]1CCNC[C@H]1F` (stereo partly specified), for which the IC50 in series [1] is 263 nM.

Take `CN1CCN(C(=O)c2cc(Oc3ccc(Cl)cc3)c3c(c2)c2ccccc2n3CC2=C(F)CNCC2)CC1`: in series [1], the half-inhibitory concentration (IC50) is 43 nM.
